From ChEMBL document CHEMBL1133118 (J Med Chem, 2000) come the findings set out here.

Test [1] addresses T1, Adenosine receptor A2b (Homo sapiens, UniProt P29275).
T1 sequence (P29275 whole entry): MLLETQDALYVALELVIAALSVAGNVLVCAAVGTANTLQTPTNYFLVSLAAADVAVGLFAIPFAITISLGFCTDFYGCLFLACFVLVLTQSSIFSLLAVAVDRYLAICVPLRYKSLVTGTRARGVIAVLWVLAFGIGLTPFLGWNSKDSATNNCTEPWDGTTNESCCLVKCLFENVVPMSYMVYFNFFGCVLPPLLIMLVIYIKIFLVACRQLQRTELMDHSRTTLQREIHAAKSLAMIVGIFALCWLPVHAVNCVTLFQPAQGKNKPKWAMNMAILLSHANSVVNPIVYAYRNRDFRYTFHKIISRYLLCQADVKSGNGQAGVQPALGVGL
Nature of the test: Displacement of [3H]DPCPX from Adenosine A2b receptor expressed in […]; range 188-320. Format: cell-based. In short, it runs like this: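 Human recombinant A2B receptor was expressed in HEK-293 cell membranes (20 μg protein). Incubated with 40 nM [3H]DPCPX in 50 mM Tris HCl, 10 mM MgCl2, 1 mM EDTA, 0.1 mM benzamidine, pH 7.4, with 2 IU/mL adenosine deaminase, at least 6–8 test concentrations, 60 min, 25 °C. Nonspecific binding was taken with 100 μM NECA; n=3-6.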
(In general: Displacement assays read how much labelled ligand stays bound in the presence of the test substance.)

Test [2] has as its target T2, Adenosine receptor A3 (Homo sapiens, UniProt P0DMS8).
T2 sequence (P0DMS8 whole entry): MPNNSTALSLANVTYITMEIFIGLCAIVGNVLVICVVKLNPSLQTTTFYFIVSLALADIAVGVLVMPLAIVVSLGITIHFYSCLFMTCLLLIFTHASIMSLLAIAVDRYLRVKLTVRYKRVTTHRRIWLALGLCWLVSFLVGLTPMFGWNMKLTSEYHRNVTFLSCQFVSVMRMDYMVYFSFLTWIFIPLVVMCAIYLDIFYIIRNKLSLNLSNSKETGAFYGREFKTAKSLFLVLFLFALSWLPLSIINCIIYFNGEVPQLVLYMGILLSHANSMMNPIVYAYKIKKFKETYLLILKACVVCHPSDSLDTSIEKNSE
Nature of the test: Inhibition of cAMP accumulation in CHO cells expressing human adenosine A3 receptor; range 2.5-9.3. The class given is functional, cell-based. (In general: Changes in cAMP serve as a functional read-out for many G protein-coupled receptors.)

The target of test [3] is Adenosine receptors; A1 & A3 (Homo sapiens) (UniProt P30542+P0DMS8). Description: Ratio of binding affinity of human A1 receptor to that of human A3 receptor. Format: protein assay. In short, it runs like this:
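Ki ratio from displacement in CHO membranes, 6–8 concentrations, n=3-6, filtration counting. A1: 1 nM [3H]DPCPX, 50 μg protein, 120 min at 25 °C, nonspecific with 10 μM CHA. A3: 1 nM [3H]MRE3008-F20, 50 μg protein, Tris/10 mM MgCl2 pH 7.4, 120 min at 4 °C, nonspecific with 1 μM MRE3008-F20.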

Test [4] deals with Adenosine receptors; A2b & A3 (Homo sapiens) (UniProt P29275+P0DMS8). Nature of the test: Ratio of binding affinity of human A2B receptor to that of human A3 receptor. The class given is protein assay. The gist of the method:
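Ki ratio, n=3-6, 6–8 concentrations. A2B in HEK-293 membranes (20 μg): 40 nM [3H]DPCPX, 50 mM Tris HCl, 10 mM MgCl2, 1 mM EDTA, 0.1 mM benzamidine pH 7.4, 2 IU/mL adenosine deaminase, 60 min at 25 °C, nonspecific with 100 μM NECA. A3 in CHO membranes (50 μg): 1 nM [3H]MRE3008-F20, 120 min at 4 °C.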

Test [5] has as its target T2, Adenosine receptor A3. Description: Displacement of [3H]MRE3008-F20 from human adenosine A3 receptor expressed in CHO cells; range 0.51-0.70. Format: cell-based.
The target of test [6] is T1, Adenosine receptor A2b. Nature of the test: Displacement of [3H]DPCPX from Adenosine A2b receptor expressed in HEK-293 cells; range 81-101.
Test [7] addresses T3, Adenosine receptor A1 (Homo sapiens, UniProt P30542).
T3 sequence (P30542 whole entry): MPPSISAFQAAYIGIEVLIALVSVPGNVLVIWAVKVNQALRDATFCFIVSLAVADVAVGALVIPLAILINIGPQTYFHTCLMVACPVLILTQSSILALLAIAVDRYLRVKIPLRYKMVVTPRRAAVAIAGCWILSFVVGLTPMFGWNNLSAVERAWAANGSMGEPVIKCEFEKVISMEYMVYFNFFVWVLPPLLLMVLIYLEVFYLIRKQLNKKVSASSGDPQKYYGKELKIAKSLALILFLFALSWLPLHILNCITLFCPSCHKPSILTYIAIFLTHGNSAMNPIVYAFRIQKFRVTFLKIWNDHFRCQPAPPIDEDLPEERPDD
Nature of the test: Displacement of [3H]DPCPX from human adenosine A1 receptor expressed in CHO cells; range 81-127. The class given is cell-based.

The target in test [8] is T2, Adenosine receptor A3. Nature of the test: biochemical.
Test [9] addresses T4, Adenosine receptor A3 (Homo sapiens) (UniProt P0DMS8).
T4 sequence (whole entry): T2 sequence (P0DMS8 whole entry)
Description: Percentage of blockade by 1 uM of the inhibition by 100 nM IB-MECA-inhibited cAMP accumulation in CHO cells expressing human adenosine A3 receptor. The class given is functional, cell-based. In short, it runs like this: (§1)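 CHO cells stably expressing human A3 receptor; membranes in 50 mM Tris HCl, 10 mM MgCl2, 1 mM EDTA pH 7.4 with 5 μM GTP, 0.5 mM […] and 2.0 IU/mL adenosine deaminase. Preincubated 10 min at 37 °C, then IB-MECA (100 nM) and/or antagonist with 1 mM ATP and 10 μM forskolin for 10 min. Boiled 2 min. cAMP read by [3H]cAMP competition with adrenal binding protein.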

Test [10] addresses T5, Adenosine receptor A2a (Homo sapiens, UniProt P29274). Description: Displacement of [3H]-SCH- 58261 from human adenosine A2A receptor expressed in CHO cells; range 2.40-3.55. The class given is cell-based.
For test [11], the target named is T2, Adenosine receptor A3. Nature of the test: Displacement of [3H]MRE3008-F20 from human adenosine A3 receptor expressed in CHO cells; range 7.2-8.9. The class given is cell-based.
Test [12] deals with T1, Adenosine receptor A2b. Description: Displacement of [3H]DPCPX from Adenosine A2b receptor expressed in […]; range 260-352. Format: cell-based.
Test [13] addresses T3, Adenosine receptor A1. Description: Displacement of [3H]DPCPX from human adenosine A1 receptor expressed in CHO cells; range 269-326. Format: cell-based.
Test [14] concerns the target T2, Adenosine receptor A3. Description: Displacement of [3H]MRE3008-F20 from human adenosine A3 receptor expressed in CHO cells; range 0.27-0.34. Format: cell-based.
Test [15] deals with T4, Adenosine receptor A3 (Homo sapiens). The settings on record: CHO, 1 uM.
The target of test [16] is T5, Adenosine receptor A2a. Description: Displacement of [3H]-SCH- 58261 from human adenosine A2A receptor expressed in CHO cells; range 65-92. The class given is cell-based. The gist of the method:
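Membranes from CHO cells stably expressing human A2A receptor, grown in DMEM/F12 without nucleosides, resuspended in 50 mM Tris HCl, 10 mM MgCl2, pH 7.4; 50 μg protein/assay. Competition with [3H]SCH 58261 at 6–8 or more compound concentrations, 60 min at 25 °C; nonspecific binding with 50 μM NECA. Filtration on GF/B filters, scintillation counting; n=3-6.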

In test [17] the target is T2, Adenosine receptor A3. Description: Inhibition of cAMP accumulation in CHO cells expressing human adenosine A3 receptor; range 2.9-6.0. The class given is functional, cell-based.
For test [18], the target named is T5, Adenosine receptor A2a. Nature of the test: biochemical.
Test [19] addresses T3, Adenosine receptor A1. Nature of the test: Displacement of [3H]DPCPX from human adenosine A1 receptor expressed in CHO cells; range 6.5-8.7. The class given is cell-based.
For test [20], the target named is T2, Adenosine receptor A3. Nature of the test: Inhibition of cAMP accumulation in CHO cells expressing human adenosine A3 receptor; range 1.1-3.8. The class given is functional, cell-based.
The target in test [21] is T4, Adenosine receptor A3 (Homo sapiens). Nature of the test: Percent reversal of 100 nM IB-MECA-inhibited cAMP accumulation in CHO cells expressing human adenosine A3 receptor at 1 uM; range 92-102. Format: functional, cell-based. The gist of the method: as §1
The target of test [22] is T1, Adenosine receptor A2b. Description: Displacement of [3H]DPCPX from Adenosine A2b receptor expressed in […]; range 19-27. The class given is cell-based.
The target in test [23] is T1, Adenosine receptor A2b. Nature of the test: Displacement of [3H]DPCPX from Adenosine A2b receptor expressed in […]; range 70-94. The class given is cell-based.
For test [24], the target named is T2, Adenosine receptor A3. Nature of the test: Inhibition of cAMP accumulation in CHO cells expressing human adenosine A3 receptor. Format: functional, cell-based.
Test [25] has as its target T2, Adenosine receptor A3. Description: Displacement of [3H]MRE3008-F20 from human adenosine A3 receptor expressed in CHO cells; […]. Format: cell-based.

In general, Ki refers to the equilibrium dissociation constant of an inhibitor or competing ligand from its target. Broadly, the IC50 is the point on the concentration scale where inhibition reaches its midpoint. The low end stands for higher potency, the high end for lower potency. As a reminder, the inhibition is the relative decrease from the control value, in per cent.

T5 sequence (P29274 whole entry): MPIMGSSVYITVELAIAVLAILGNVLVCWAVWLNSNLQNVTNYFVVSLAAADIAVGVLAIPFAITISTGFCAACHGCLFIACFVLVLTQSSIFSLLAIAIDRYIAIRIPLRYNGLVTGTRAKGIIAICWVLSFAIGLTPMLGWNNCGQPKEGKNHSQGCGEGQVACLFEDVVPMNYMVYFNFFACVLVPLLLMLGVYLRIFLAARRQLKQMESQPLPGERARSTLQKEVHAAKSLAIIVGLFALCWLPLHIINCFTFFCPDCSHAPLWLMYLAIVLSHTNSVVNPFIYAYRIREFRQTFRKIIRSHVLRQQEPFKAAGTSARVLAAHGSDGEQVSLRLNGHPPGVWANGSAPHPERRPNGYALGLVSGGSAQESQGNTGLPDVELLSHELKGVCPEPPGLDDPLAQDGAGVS

On to `CCn1cc2c(nc(NC(=O)Nc3ccc(OC)cc3)n3nc(-c4ccco4)nc23)n1`, for which the Ki on Adenosine receptor A2b [1] was 245 nM; at Adenosine receptor A3 [5], 0.6 nM. Half-maximal inhibition at Adenosine receptor A3 [2] (IC50) required 4.8 nM. Also, the figures for the Ratio in [3] and in [4] were 1710 and 408, respectively.

`Cn1cc2c(nc(N)n3nc(-c4ccco4)nc23)n1`: the Ki at Adenosine receptor A2b [6] stood at 90 nM; at Adenosine receptor A1 [7] it was 101 nM; at Adenosine receptor A3 [8] it was 300 nM; on Adenosine receptor A2a [10] it was 2.8 nM. In addition, the Ratio in [3] worked out at 0.33; in test [4], 0.3. In addition, the inhibition in [9] is 26%.

Take `O=C(Nc1cccc(Cl)c1)Nc1nc2nn(CCc3ccccc3)cc2c2nc(-c3ccco3)nn12`: the inhibition constant (Ki) at Adenosine receptor A3 [11] is 8 nM; on Adenosine receptor A2b [6], 90 nM. In addition, the Ratio in test [3] was determined as 6.3; in test [4] it was 11.2. The inhibition in test [9] was 58%.

`CCCCn1cc2c(nc(NC(=O)Nc3ccc(OC)cc3)n3nc(-c4ccco4)nc23)n1`: the inhibition constant (Ki) on Adenosine receptor A2b [12] worked out at 303 nM; at Adenosine receptor A1 [13], 296 nM; on Adenosine receptor A3 [14], 0.32 nM; at Adenosine receptor A2a [16] it was 80 nM. In test [15], this compound gave an inhibition of 93%. Besides, the Ratio was determined as 925 in [3] and 946 in test [4]. At Adenosine receptor A3 [17], this compound displayed an IC50 of 4.1 nM.

`COc1ccc(NC(=O)Nc2nc3ccc(Cl)cc3c3nc(-c4ccco4)nn23)cc1`: the results for the Ki at Adenosine receptor A2a [18], on Adenosine receptor A1 [19] and on Adenosine receptor A2b [22] were 9.4 nM, 7.6 nM and 22 nM, respectively. The compound also yielded an IC50 against Adenosine receptor A3 [20] of 2 nM. In addition, the Ratio in [3] turned out to be 43; in test [4] it was 158. The inhibition in test [21] is 97%.

Turning to `COc1ccc(NC(=O)Nc2nc3nn(CCc4ccccc4)cc3c3nc(-c4ccco4)nn23)cc1`, the inhibition constant (Ki) at Adenosine receptor A2b [23] was 81 nM; at Adenosine receptor A3 [25] it was 0.98 nM. For the same compound, on Adenosine receptor A3 [24], the IC50 turned out to be 13.9 nM. Also, the figures for the Ratio in test [3] and in [4] were 205 and 82.6, respectively.
